pIC50: −log10 of the molar value.
Key:
[1] = target: T1, Amine oxidase [flavin-containing] B (Homo sapiens, UniProt P27338); assay: Inhibition of human recombinant MAO-B using p-tyramine as substrate assessed as production of H2O2 incubated for 15 mins prior to substrate addition measured after 20 mins by microplate fluorescence reader analysis
T1 sequence (P27338 whole entry): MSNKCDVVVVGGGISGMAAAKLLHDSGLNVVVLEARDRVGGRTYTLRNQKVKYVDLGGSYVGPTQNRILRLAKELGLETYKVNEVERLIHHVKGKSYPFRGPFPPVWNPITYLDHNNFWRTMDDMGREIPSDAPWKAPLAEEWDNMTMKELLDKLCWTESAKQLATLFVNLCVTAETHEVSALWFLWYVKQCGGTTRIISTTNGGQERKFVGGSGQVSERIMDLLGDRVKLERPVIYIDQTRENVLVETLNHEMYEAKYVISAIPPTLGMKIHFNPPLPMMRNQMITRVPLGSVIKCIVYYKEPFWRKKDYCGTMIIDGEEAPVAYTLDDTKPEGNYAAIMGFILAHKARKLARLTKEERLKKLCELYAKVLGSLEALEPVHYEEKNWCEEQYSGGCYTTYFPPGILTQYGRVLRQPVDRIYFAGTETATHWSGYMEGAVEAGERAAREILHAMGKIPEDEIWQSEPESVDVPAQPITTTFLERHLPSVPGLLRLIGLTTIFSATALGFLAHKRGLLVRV

Homo sapiens = species: Homo sapiens; assay: Selectivity index, ratio of IC50 for human recombinant MAO-B to IC50 for human recombinant MAO-A
Outline: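 SI = IC50(MAO-B)/IC50(MAO-A), both from the same Amplex Red/p-tyramine H2O2 fluorimetric assay. Each isoform came from microsomes of baculovirus-infected insect cells: MAO-A at 1.1 µg, MAO-B at 7.5 µg, matched to equal velocity.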

[2] = target: T2, Amine oxidase [flavin-containing] A (Homo sapiens, UniProt P21397); assay: Inhibition of human recombinant MAO-A using p-tyramine as substrate assessed as production of H2O2 incubated for 15 mins prior to substrate addition measured after 20 mins by microplate fluorescence reader analysis
T2 sequence (P21397 whole entry): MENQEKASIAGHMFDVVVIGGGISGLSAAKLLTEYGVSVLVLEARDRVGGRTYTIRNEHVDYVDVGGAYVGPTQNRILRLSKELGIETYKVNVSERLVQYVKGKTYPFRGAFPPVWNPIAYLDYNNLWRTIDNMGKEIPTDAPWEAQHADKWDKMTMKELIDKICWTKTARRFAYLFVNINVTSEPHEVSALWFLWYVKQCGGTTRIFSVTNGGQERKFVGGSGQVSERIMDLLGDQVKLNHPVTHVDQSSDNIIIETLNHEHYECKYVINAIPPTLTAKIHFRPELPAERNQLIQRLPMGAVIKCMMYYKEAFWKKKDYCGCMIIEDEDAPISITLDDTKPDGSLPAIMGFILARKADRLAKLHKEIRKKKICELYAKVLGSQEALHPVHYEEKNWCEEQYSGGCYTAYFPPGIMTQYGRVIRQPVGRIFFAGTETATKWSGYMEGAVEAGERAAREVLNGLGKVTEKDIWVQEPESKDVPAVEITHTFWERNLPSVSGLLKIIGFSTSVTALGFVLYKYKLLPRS

[3] = target: T1, Amine oxidase [flavin-containing] B; assay: Inhibition of human recombinant MAO-B using p-tyramine as substrate assessed as production of H2O2 incubated for 15 mins prior to substrate addition at 60 uM measured after 20 mins by microplate fluorescence reader analysis
[4] = target: T2, Amine oxidase [flavin-containing] A; assay: Inhibition of human recombinant MAO-A using p-tyramine as substrate assessed as production of H2O2 incubated for 15 mins prior to substrate addition at 60 uM […] by microplate fluorescence reader analysis; conditions: 20 min

In the case of `O=C(CN1CCNCC1)N1N=C(c2ccc(F)cc2)CC1c1cc(Cl)ccc1O` (centres undefined), the pIC50 [1] was 4.23, the Ratio IC50 (Homo sapiens) was 24.5 and the pIC50 [2] was 5.62.
`CC1=NN(C(=O)CN2CCC(=O)CC2)C(c2cc(Br)cc(Br)c2O)C1` (centres undefined) showed a pIC50 [1] of 4.23, a Ratio IC50 (Homo sapiens) of 7 and a pIC50 [2] of 5.08.
With `Cc1ccc(C2=NN(C(=O)CN3CCOCC3)C(c3ccccc3O)C2)cc1` (centres undefined) the Ratio IC50 (Homo sapiens) was 3, the pIC50 [2] was 4.70 and the INH [3] was “Not Active”.
With `Cc1ccc(C2=NN(C(=O)Cn3ccnc3)C(c3ccccc3O)C2)cc1` (centres undefined) the pIC50 [1] was 4.38, the Ratio IC50 (Homo sapiens) was 0.69 and the “inhibition (INH)” value [4] was “Not Active”.
For `COc1ccc(C2=NN(C(=O)Cn3ccnc3)C(c3ccccc3O)C2)cc1` (centres undefined), the INH [3] was “Not Active” and the “inhibition (INH)” value [4] was “Not Active”.
Compound `CC1=NN(C(=O)CN2CCC(CO)CC2)C(c2cc(Br)cc(Br)c2O)C1` (centres undefined) has a pIC50 [1] of 4.52, a Ratio IC50 (Homo sapiens) of 1.2 and a pIC50 [2] of 4.59.
In the case of `O=C(CN1CCOCC1)N1N=C(c2ccc(F)cc2)CC1c1cc(Cl)ccc1O` (centres undefined), the pIC50 [1] was 4.52, the Ratio IC50 (Homo sapiens) was 1.2 and the pIC50 [2] was 4.61.
`O=C(CN1CCCCC1)N1N=C(c2ccc(Cl)cc2)CC1c1cc(Cl)ccc1O` (centres undefined) showed a pIC50 [1] of 4.36, a Ratio IC50 (Homo sapiens) of 7.3 and a pIC50 [2] of 5.22.
In the case of `O=C(CN1CCOCC1)N1N=C(c2ccccc2)CC1c1ccccc1O` (centres undefined), the Ratio IC50 (Homo sapiens) was 2.6, the pIC50 [2] was 4.64 and the INH [3] was “Not Active”.
`COc1ccc(C2=NN(C(=O)CN3CCCCC3)C(c3ccccc3O)C2)cc1` (centres undefined) showed a pIC50 [1] of 4.23, a Ratio IC50 (Homo sapiens) of 4.7 and a pIC50 [2] of 4.90.
`O=C(CN1CCOCC1)N1N=C(c2ccc(Cl)cc2)CC1c1cc(Cl)ccc1O` (centres undefined) gave a pIC50 [1] of 4.26, a Ratio IC50 (Homo sapiens) of 1.8 and a pIC50 [2] of 4.51.
Compound `Cc1ccc(C2=NN(C(=O)CN3CCCCC3)C(c3cc(Cl)ccc3O)C2)cc1` (centres undefined) has a pIC50 [1] of 4.25, a Ratio IC50 (Homo sapiens) of 3.9 and a pIC50 [2] of 4.84.
For `O=C(Cn1ccnc1)N1N=C(c2ccc(F)cc2)CC1c1ccccc1O` (centres undefined), the Ratio IC50 (Homo sapiens) was 2.3, the pIC50 [2] was 4.58 and the INH [3] was “Not Active”.
Compound `CC1=NN(C(=O)CN2CCCCC2)C(c2cc(Cl)ccc2O)C1` (centres undefined) has a pIC50 [1] of 4.25, a Ratio IC50 (Homo sapiens) of 5.3 and a pIC50 [2] of 4.98.
With `CC1=NN(C(=O)Cn2ccnc2)C(c2cc(Cl)ccc2O)C1` (centres undefined) the Ratio IC50 (Homo sapiens) was 2, the pIC50 [2] was 4.52 and the INH [3] was “Not Active”.
Compound `O=C(CN1CCCCC1)N1N=C(c2ccccc2)CC1c1ccccc1O` (centres undefined) has a pIC50 [1] of 4.30, a Ratio IC50 (Homo sapiens) of 5.3 and a pIC50 [2] of 5.02.
With `O=C(CN1CCCCC1)N1N=C(c2ccc(F)cc2)CC1c1ccccc1O` (centres undefined) the pIC50 [1] was 4.32, the Ratio IC50 (Homo sapiens) was 5.9 and the pIC50 [2] was 5.10.
`O=C(CN1CCOCC1)N1N=C(c2ccc(F)cc2)CC1c1ccccc1O` (centres undefined) was tested, and the Ratio IC50 (Homo sapiens) was 3.6, the pIC50 [2] was 4.77 and the INH [3] was “Not Active”.
Compound `CC1=NN(C(=O)CN2CCOCC2)C(c2cc(Cl)ccc2O)C1` (centres undefined) has a pIC50 [1] of 4.38, a Ratio IC50 (Homo sapiens) of 3.2 and a pIC50 [2] of 4.88.
With `Cc1ccc(C2=NN(C(=O)Cn3ccnc3)C(c3cc(Cl)ccc3O)C2)cc1` (centres undefined) the pIC50 [1] was 4.79, the Ratio IC50 (Homo sapiens) was 0.27 and the “inhibition (INH)” value [4] was “Not Active”.
In the case of `O=C(CN1CCCCC1)N1N=C(c2ccc(F)cc2)CC1c1cc(Cl)ccc1O` (centres undefined), the Ratio IC50 (Homo sapiens) was 16.1, the pIC50 [2] was 5.43 and the INH [3] was “Not Active”.
With `COc1ccc(C2=NN(C(=O)CN3CCCCC3)C(c3cc(Cl)ccc3O)C2)cc1` (centres undefined) the Ratio IC50 (Homo sapiens) was 6.2, the pIC50 [2] was 5.02 and the INH [3] was “Not Active”.
`CC1=NN(C(=O)CN2CCCCC2)C(c2cc(Br)cc(Br)c2O)C1` (centres undefined) was tested, and the pIC50 [1] was 4.30, the Ratio IC50 (Homo sapiens) was 6.4 and the pIC50 [2] was 5.11.
In the case of `O=C(CBr)N1N=C(c2ccc(F)cc2)CC1c1ccccc1O` (centres undefined), the pIC50 [1] was 4.28, the Ratio IC50 (Homo sapiens) was 8.8 and the pIC50 [2] was 5.22.
`COc1ccc(C2=NN(C(=O)CN3CCOCC3)C(c3cc(Cl)ccc3O)C2)cc1` (centres undefined) was tested, and the pIC50 [1] was 4.25, the Ratio IC50 (Homo sapiens) was 3.1 and the pIC50 [2] was 4.74.
`Cc1ccc(C2=NN(C(=O)CN3CCOCC3)C(c3cc(Cl)ccc3O)C2)cc1` (centres undefined) was tested, and the Ratio IC50 (Homo sapiens) was 2.2, the pIC50 [2] was 4.57 and the INH [3] was “Not Active”.
For `O=C(CN1CCOCC1)N1N=C(c2ccc(Cl)cc2)CC1c1ccccc1O` (centres undefined), the pIC50 [1] was 4.50, the Ratio IC50 (Homo sapiens) was 1.5 and the pIC50 [2] was 4.67.
With `O=C(Cn1ccnc1)N1N=C(c2ccc(F)cc2)CC1c1cc(Cl)ccc1O` (centres undefined) the INH [3] was “Not Active” and the “inhibition (INH)” value [4] was “Not Active”.
In the case of `CC1=NN(C(=O)CN2CCNCC2)C(c2cc(Br)cc(Br)c2O)C1` (centres undefined), the Ratio IC50 (Homo sapiens) was 30, the pIC50 [2] was 5.70 and the INH [3] was “Not Active”.
`CC1=NN(C(=O)CN2CCN(CCO)CC2)C(c2cc(Br)cc(Br)c2O)C1` (centres undefined) showed a pIC50 [1] of 4.37, a Ratio IC50 (Homo sapiens) of 3.4 and a pIC50 [2] of 4.91.
In the case of `Cc1ccc(C2=NN(C(=O)CBr)C(c3cc(Cl)ccc3O)C2)cc1` (centres undefined), the Ratio IC50 (Homo sapiens) was 11.5, the pIC50 [2] was 5.28 and the INH [3] was “Not Active”.
In the case of `CC1=NN(C(=O)CN2CCC(O)CC2)C(c2cc(Br)cc(Br)c2O)C1` (centres undefined), the Ratio IC50 (Homo sapiens) was 4.8, the pIC50 [2] was 4.91 and the INH [3] was “Not Active”.
For `Cc1ccc(C2=NN(C(=O)CN3CCCCC3)C(c3ccccc3O)C2)cc1` (centres undefined), the pIC50 [1] was 4.34, the Ratio IC50 (Homo sapiens) was 4 and the pIC50 [2] was 4.95.
In the case of `COc1ccc(C2=NN(C(=O)CN3CCOCC3)C(c3ccccc3O)C2)cc1` (centres undefined), the Ratio IC50 (Homo sapiens) was 2.5, the pIC50 [2] was 4.61 and the INH [3] was “Not Active”.
In the case of `C#CCN(C)[C@H](C)Cc1ccccc1` [SELEGILINE], the “inhibition (INH)” value [4] was “Not Active”.
In the case of `O=C(Cn1ccnc1)N1N=C(c2ccccc2)CC1c1ccccc1O` (centres undefined), the pIC50 [1] was 4.23, the Ratio IC50 (Homo sapiens) was 1 and the “inhibition (INH)” value [4] was “Not Active”.
With `O=C(CN1CCCCC1)N1N=C(c2ccc(Cl)cc2)CC1c1ccccc1O` (centres undefined) the pIC50 [1] was 4.40, the Ratio IC50 (Homo sapiens) was 5.5 and the pIC50 [2] was 5.14.
In the case of `COc1ccc(C2=NN(C(=O)Cn3ccnc3)C(c3cc(Cl)ccc3O)C2)cc1` (centres undefined), the INH [3] was “Not Active” and the “inhibition (INH)” value [4] was “Not Active”.
